The values that follow come from ChEMBL document CHEMBL1122056, “Synthesis and biochemical properties of chemically stable product analogues of the reaction catalyzed by S-adenosyl-L-methionine decarboxylase” (J Med Chem, 1982).

Usually Ki stands for the dissociation constant of the complex between target and ligand, obtained from inhibition or displacement.

For assay [1], the target named is T1, S-adenosylmethionine decarboxylase proenzyme (Rattus norvegicus) (UniProt P17708).
T1 sequence (whole entry): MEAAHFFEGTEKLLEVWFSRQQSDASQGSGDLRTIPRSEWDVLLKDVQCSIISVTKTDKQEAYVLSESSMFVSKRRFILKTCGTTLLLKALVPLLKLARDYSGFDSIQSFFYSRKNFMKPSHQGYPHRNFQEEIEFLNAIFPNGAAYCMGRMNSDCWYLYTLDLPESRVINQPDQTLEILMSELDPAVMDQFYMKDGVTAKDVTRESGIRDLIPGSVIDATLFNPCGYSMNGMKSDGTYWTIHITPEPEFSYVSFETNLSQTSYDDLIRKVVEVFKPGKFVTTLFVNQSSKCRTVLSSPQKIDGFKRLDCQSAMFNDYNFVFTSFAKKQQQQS
Put plainly: Time required for the half inactivation of S-Adenosyl-L-methionine decarboxylase was determined with 0.2 mM of compound. The procedure, abridged: (§1)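 The partly purified rat liver enzyme, from MGBG-treated rats, was incubated at 37 °C in 30 mM sodium phosphate pH 7.1 with 5 mM dithiothreitol and the stated additions. Aliquots were taken at intervals and assayed for remaining activity with S-adenosyl-L-[carboxy-14C]methionine. The half-inactivation time was obtained by a least-squares fit of the data points.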

The target of assay [2] is T2, S-adenosylmethionine decarboxylase proenzyme (Rattus norvegicus, UniProt P17708).
T2 sequence (P17708 whole entry): T1 sequence (whole entry)
Put plainly: In vitro inhibitory activity against S-adenosyl-L-methionine decarboxylase using liver from rat in absence of putrescine. The procedure, abridged: (§2)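 Enzyme source: liver of rats injected with MGBG·2HCl (80 mg/kg) 22 h before sacrifice. The extract was taken through a 10500g centrifugation and an (NH4)2SO4 precipitation. Decarboxylation of S-adenosyl-L-[carboxy-14C]methionine was measured as 14CO2 release, with or without 1 mM putrescine. Competitive inhibition was judged from Lineweaver-Burk plots, and Ki was read from Dixon plots.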

Assay [3] deals with T1, S-adenosylmethionine decarboxylase proenzyme (Rattus norvegicus). Put plainly: Time required for the half inactivation of S-Adenosyl-L-methionine decarboxylase was determined with 0.2 mM of compound along with 1 mM NaBH3CN. In outline:
as §1

Assay [4] deals with T2, S-adenosylmethionine decarboxylase proenzyme. Put plainly: In vitro inhibitory activity against S-adenosyl-L-methionine decarboxylase using liver from rat in presence of 1 mM putrescine. In outline:
as §2

Assay [5] deals with T1, S-adenosylmethionine decarboxylase proenzyme (Rattus norvegicus). Put plainly: Time required for the half inactivation of S-Adenosyl-L-methionine decarboxylase was determined with 0.2 mM of Compound along with 1 mM NaBH3CN. The procedure, abridged: as §1
Assay [6] has the same target. Put plainly: Time required for the half inactivation of S-adenosyl-L-methionine decarboxylase was determined with 0.5 mM of compound.
Assay [7] shares this target. Put plainly: Time required for the half inactivation of S-adenosyl-L-methionine decarboxylase with 0.5 mM of compound along with 0.05 mM of [5-(6-Amino-purin-9-yl)-3,4-dihydroxy-tetrahydro-furan-2-ylmethyl]-dimethyl-sulfonium; iodide. The procedure, abridged: as §1
The target is the same in assay [8]. Put plainly: Time required for the half inactivation of S-adenosyl-L-methionine decarboxylase with 1 mM of compound along with 0.05 mM of [5-(6-Amino-purin-9-yl)-3,4-dihydroxy-tetrahydro-furan-2-ylmethyl]-dimethyl-sulfonium; iodide. The conditions noted are these: in the assay text read “0.2 mM of compound” for “1 mM of compound”. In outline:
as §1

In the case of `C[S+](CCCN)C[C@H]1OC(n2cnc3c(N)ncnc32)[C@H](O)[C@@H]1O` (some centres undefined), the results for the Inactivation time in assay [1] and in assay [3] were 100 min and 10 min, respectively. For the same compound, the values for the Ki in assay [2] and in assay [4] were 40 µM and 3 µM, respectively.
Consider `NCCCNC[C@H]1OC(n2cnc3c(N)ncnc32)[C@H](O)[C@@H]1O` (some centres undefined), for which the results for the Inactivation time in assay [1] and in assay [5] were 250 min and 25 min, respectively. The Ki in assay [4] is 50 µM.
Consider `NCCNC[C@H]1OC(n2cnc3c(N)ncnc32)[C@H](O)[C@@H]1O` (some centres undefined), for which the figures for the Ki in assay [2] and in assay [4] were 540 µM and 70 µM, respectively.
`C[S+](CC[C@H](N)C(=O)[O-])C[C@H]1O[C@@H](n2cnc3c(N)ncnc32)[C@H](O)[C@@H]1O` (some centres undefined) [ADEMETIONINE]: the results for the Inactivation time in assay [1] and in assay [3] were 100 min and 25 min, respectively. The Ki was 300 µM in assay [2] and 60 µM in assay [4].
Turning to `CNCCCNC[C@H]1OC(n2cnc3c(N)ncnc32)[C@H](O)[C@@H]1O` (some centres undefined), in assay [4], the Ki was found to be 600 µM.
Consider `NC[C@H]1O[C@@H](n2cnc3c(N)ncnc32)[C@H](O)[C@@H]1O`, for which the Ki in assay [2] is 1700 µM; in assay [4], 200 µM.
On to `CN(CCCN)C[C@H]1OC(n2cnc3c(N)ncnc32)[C@H](O)[C@@H]1O` (some centres undefined), for which the Inactivation time in assay [6] came out at 41 min; in assay [7], 98 min; in assay [1], 93 min; in assay [3], 12 min; in assay [8] it was 50 min. The inhibition constant (Ki) in assay [2] stood at 380 µM; in assay [4], 60 µM.
With `C[S+](C)C[C@H]1O[C@@H](n2cnc3c(N)ncnc32)[C@H](O)[C@@H]1O`, the results for the inhibition constant Ki in assay [2] and in assay [4] were 20 µM and 2 µM, respectively.
The matching figures for `CN(CCC#N)C[C@H]1OC(n2cnc3c(N)ncnc32)[C@H](O)[C@@H]1O` (some centres undefined): 2800 µM and 300 µM.
With `N=C(N)NC[C@H]1OC(n2cnc3c(N)ncnc32)[C@H](O)[C@@H]1O` (some centres undefined), the Ki in assay [2] stood at 1000 µM; in assay [4], 80 µM.
